Source: paper PMC9283309 (Journal of medicinal chemistry, 2022)

Key:
mTLR1/TLR2 = mTLR1/TLR2 (Mus musculus, UniProt Q9EPQ1+Q9QUN7); assay type: cell-based, mouse (C57BL/6J); conditions: mouse macrophages; for murine efficacy/activity in words: compared with diprovocim-1
TLR4 = assay type: cell-based, mouse; conditions: 500 nM, diprovocim-X versus diprovocim-1
[1] = tested on: OVA-specific IgG, IgG1, IgG2b; experiment: Antibody response assay: serum OVA-specific IgG, IgG1, IgG2b by ELISA; assay type: in vivo, C57BL/6J mice; conditions: 14 days after a single immunization, i.m. with OVA, 10 mg/kg
Method in brief: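 Female 8-week C57BL/6J mice (ca. 20 g) injected i.m. on day 0 with 100 μg OVA (5 mg/kg) plus 200 μg (10 mg/kg) test compound in DMSO:Tween 80:saline (1:1:8); serum taken day 14. ELISA: plates coated with 5 μg/mL OVA overnight at 4 °C, blocked 1% BSA 1 h, serum (diluted in 1% BSA) 2 h, HRP anti-mouse IgG/IgG1/IgG2b 1 h RT, TMB, A450.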

[2] = tested on: adaptive immune response (CD4- and CD-8 dependent responses); experiment: In vivo adjuvant activity on co-administration with OVA; set-up: species or system C57BL/6J mice; conditions: i.m. with OVA, 10 mg/kg
TLR2 = TLR2 (Homo sapiens, UniProt O60603+Q15399); assay type: cell-based; conditions: 5 nM; anti-TLR2 20 μg/mL, 1 h pretreatment
Method in brief: (§1)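 THP-1 cells PMA-differentiated (100 nM, 24 h) then rested 24 h in fresh RPMI/10% FBS. Cells pretreated 1 h with neutralizing anti-TLR1, anti-TLR2 or anti-TLR6 (20 μg/mL) before stimulation with 5 nM test compound; no-antibody wells as control. TNF-α release was the read-out.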

TLR1 = TLR1 (Homo sapiens, UniProt O60603+Q15399); assay type: cell-based; conditions: 5 nM; anti-TLR1 20 μg/mL, 1 h pretreatment
Method in brief: as §1

[3] = tested on: murine melanoma (B16-OVA); conditions: combination with checkpoint inhibitor anti-PD-L1, diprovocim/OVA i.m.; cited from earlier work
[4] = co-administered i.m. with ovalbumin (OVA); cited from earlier work
hTLR1/TLR2 = hTLR1/TLR2 (Homo sapiens, UniProt O60603+Q15399); experiment: Stimulated release of TNF-α from differentiated THP-1 cells; assay type: cell-based; conditions: text comment on Figure 3 data, compared with diprovocim-1
Chain of hTLR1/TLR2 (Q15399 25-786): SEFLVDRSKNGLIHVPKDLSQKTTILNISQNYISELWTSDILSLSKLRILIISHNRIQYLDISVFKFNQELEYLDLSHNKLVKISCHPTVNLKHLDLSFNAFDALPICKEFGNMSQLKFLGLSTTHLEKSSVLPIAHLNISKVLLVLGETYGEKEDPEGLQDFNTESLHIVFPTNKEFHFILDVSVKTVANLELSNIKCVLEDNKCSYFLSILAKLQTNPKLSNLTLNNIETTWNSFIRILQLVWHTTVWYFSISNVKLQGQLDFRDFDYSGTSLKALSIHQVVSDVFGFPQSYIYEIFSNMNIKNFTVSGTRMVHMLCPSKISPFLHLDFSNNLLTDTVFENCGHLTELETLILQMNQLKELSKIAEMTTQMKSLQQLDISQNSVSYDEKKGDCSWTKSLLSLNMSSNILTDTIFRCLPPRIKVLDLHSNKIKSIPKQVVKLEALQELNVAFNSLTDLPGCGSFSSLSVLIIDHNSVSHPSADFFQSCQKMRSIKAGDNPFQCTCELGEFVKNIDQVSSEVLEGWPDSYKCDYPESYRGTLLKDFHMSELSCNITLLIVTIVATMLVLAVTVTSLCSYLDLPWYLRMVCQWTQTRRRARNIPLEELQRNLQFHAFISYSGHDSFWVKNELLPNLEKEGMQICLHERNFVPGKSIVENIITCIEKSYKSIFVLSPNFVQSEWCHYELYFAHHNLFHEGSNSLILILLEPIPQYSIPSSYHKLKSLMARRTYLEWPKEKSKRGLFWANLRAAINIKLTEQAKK
Chain of hTLR1/TLR2 (O60603 21-784): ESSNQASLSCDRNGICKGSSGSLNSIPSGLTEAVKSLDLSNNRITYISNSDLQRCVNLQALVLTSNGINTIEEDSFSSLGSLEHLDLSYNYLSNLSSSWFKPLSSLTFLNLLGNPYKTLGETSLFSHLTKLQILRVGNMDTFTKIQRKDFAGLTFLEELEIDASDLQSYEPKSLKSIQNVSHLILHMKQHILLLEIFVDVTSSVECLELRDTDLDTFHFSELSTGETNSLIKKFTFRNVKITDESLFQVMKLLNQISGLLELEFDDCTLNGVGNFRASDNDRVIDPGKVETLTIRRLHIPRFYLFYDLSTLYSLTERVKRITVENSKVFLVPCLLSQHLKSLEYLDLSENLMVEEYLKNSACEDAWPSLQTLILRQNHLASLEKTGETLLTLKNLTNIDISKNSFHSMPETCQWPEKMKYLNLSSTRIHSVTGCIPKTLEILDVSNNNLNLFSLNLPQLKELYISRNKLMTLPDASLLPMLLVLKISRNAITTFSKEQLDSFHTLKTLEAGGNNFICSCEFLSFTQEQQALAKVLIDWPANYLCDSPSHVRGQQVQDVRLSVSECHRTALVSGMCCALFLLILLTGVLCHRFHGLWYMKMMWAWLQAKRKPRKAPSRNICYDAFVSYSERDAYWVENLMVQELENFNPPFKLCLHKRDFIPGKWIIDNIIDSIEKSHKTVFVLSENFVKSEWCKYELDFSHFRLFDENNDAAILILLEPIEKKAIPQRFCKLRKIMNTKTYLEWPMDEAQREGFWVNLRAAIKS

Chain of mTLR1/TLR2 (Q9EPQ1 26-795): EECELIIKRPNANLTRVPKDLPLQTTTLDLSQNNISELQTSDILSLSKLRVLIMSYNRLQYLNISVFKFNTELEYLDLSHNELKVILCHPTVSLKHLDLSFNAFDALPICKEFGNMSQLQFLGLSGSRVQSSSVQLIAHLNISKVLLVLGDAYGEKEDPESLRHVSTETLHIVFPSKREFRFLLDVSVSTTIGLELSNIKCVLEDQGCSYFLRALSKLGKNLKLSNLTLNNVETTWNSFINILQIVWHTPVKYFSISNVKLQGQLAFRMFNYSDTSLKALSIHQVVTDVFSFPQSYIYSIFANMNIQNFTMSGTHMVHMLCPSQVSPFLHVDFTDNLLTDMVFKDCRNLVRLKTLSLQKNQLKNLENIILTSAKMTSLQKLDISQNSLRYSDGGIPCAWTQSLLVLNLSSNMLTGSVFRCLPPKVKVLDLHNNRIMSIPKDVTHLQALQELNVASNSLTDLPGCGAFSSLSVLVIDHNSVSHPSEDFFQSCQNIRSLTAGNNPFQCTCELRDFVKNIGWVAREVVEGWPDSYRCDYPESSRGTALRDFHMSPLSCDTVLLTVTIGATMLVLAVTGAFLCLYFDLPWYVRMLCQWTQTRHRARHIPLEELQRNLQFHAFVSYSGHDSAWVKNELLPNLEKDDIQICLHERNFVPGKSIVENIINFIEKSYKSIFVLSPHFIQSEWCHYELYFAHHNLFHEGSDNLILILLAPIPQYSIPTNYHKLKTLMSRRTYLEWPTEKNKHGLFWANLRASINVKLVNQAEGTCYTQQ
Chain of mTLR1/TLR2 (Q9QUN7 25-784): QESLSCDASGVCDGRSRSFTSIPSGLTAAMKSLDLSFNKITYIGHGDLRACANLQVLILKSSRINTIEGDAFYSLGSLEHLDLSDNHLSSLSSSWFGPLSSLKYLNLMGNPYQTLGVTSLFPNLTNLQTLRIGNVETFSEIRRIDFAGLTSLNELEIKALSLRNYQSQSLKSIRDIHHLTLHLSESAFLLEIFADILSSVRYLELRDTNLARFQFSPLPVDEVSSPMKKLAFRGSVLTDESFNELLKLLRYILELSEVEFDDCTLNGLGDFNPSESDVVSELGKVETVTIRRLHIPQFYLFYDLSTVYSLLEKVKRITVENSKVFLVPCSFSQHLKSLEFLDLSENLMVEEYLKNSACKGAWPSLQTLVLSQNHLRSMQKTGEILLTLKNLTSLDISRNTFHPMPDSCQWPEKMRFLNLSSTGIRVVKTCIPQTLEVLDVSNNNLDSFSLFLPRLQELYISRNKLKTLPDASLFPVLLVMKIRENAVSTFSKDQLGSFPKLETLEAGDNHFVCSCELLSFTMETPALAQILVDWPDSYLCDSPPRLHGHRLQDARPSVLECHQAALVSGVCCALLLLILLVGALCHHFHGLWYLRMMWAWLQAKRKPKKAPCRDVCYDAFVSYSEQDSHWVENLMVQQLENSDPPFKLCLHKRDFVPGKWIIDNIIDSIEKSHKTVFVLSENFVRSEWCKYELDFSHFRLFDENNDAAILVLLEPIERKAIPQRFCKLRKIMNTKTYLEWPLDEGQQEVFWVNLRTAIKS
Chain of TLR2 (O60603 21-784): as the sequence (O60603 21-784) above
Chain of TLR2 (Q15399 25-786): as the sequence (Q15399 25-786) above
Chain of TLR1 (Q15399 25-786): as above
Chain of TLR1 (O60603 21-784): as the sequence (O60603 21-784) above

Q: Which results are given for `CC(C)(C)OC(=O)NCC(=O)OCCCCCCCCCCCCNC(=O)[C@@H]1CN(C(=O)c2ccc(C(=O)N3C[C@@H](C(=O)N[C@H]4C[C@@H]4c4ccccc4)[C@H](C(=O)N[C@H]4C[C@@H]4c4ccccc4)C3)cc2)C[C@H]1C(=O)N[C@H]1C[C@@H]1c1ccccc1` [compound 35, 12-((3S,4S)-1-(4-((3S,4S)-3,4-Bis(((1S,2R)-2-phenylcyclopropyl)carbamoyl)-pyrrolidine-1-carbonyl)benzoyl)-4-(((1S,2R)-2-phenylcyclopropyl)carbamoyl)-pyrrolidine-3-carboxamido)dodecyl-2-((tert-butoxycarbonyl)amino)acetate]?
A: fold more active than diprovocim-1 (mTLR1/TLR2; EC50 compared with diprovocim-1): 2 fold; efficacy as a TNF inducer in mouse macrophage cultures (TLR4): greater efficacy; OVA-specific circulating antibodies (IgG, IgG1, IgG2b) [1]: strong responses; adjuvant activity in mice [2]: matching or surpassing the in vivo activity of diprovocim-1; dependence of TNF-α release on TLR2 (TLR2): dependent; dependence of TNF-α release on TLR1 (TLR1): dependent

Q: With `O=C(NCCCCCCCCc1ccc(O)cc1)[C@@H]1CN(C(=O)c2ccc(C(=O)N3C[C@@H](C(=O)N[C@H]4C[C@@H]4c4ccccc4)[C@H](C(=O)N[C@H]4C[C@@H]4c4ccccc4)C3)cc2)C[C@H]1C(=O)N[C@H]1C[C@@H]1c1ccccc1` [compound 26, (3S,4S)-1-(4-((3S,4S)-3,4-Bis(((1S,2R)-2-phenylcyclopropyl)carbamoyl)pyrrolidine-1-carbonyl)-benzoyl)-N^3-(8-(4-hydroxyphenyl)octyl)-N^4-((1S,2R)-2-phenylcyclopropyl)pyrrolidine-3,4-dicarboxamide] as the compound, how does the “murine efficacy/activity in words” value (mTLR1/TLR2) read?
A: The value was “substantial increase in efficacy”.

Q: For `CC(C)(C)OC(=O)NCCOCCOCCOCCOCCC(=O)OCCCCCCCCCCCCNC(=O)[C@@H]1CN(C(=O)c2ccc(C(=O)N3C[C@@H](C(=O)N[C@H]4C[C@@H]4c4ccccc4)[C@H](C(=O)N[C@H]4C[C@@H]4c4ccccc4)C3)cc2)C[C@H]1C(=O)N[C@H]1C[C@@H]1c1ccccc1` [compound 55, 12-((3S,4S)-1-(4-((3S,4S)-3,4-Bis(((1S,2R)-2-phenylcyclopropyl)carbamoyl)pyrrolidine-1-carbonyl)benzoyl)-4-(((1S,2R)-2-phenylcyclopropyl)carbamoyl)pyrrolidine-3-carboxamido)-dodecyl 2,2-dimethyl-4-oxo-3,8,11,14,17-pentaoxa-5-azaicosan-20-oate], which “murine efficacy/activity in words” value (mTLR1/TLR2) is on record?
A: The value was “modest increase in the efficacy”.

Q: For `CC(C)(C)OC(=O)NCCCCCCCCCCCCNC(=O)[C@@H]1CN(C(=O)c2ccc(C(=O)N3C[C@@H](C(=O)N[C@H]4C[C@@H]4c4ccccc4)[C@H](C(=O)N[C@H]4C[C@@H]4c4ccccc4)C3)cc2)C[C@H]1C(=O)N[C@H]1C[C@@H]1c1ccccc1` [compound 17, tert-Butyl (12-((3S,4S)-1-(4-((3S,4S)-3,4-bis(((1S,2R)-2-phenylcyclopropyl)carbamoyl)-pyrrolidine-1-carbonyl)benzoyl)-4-(((1S,2R)-2-phenylcyclopropyl)carbamoyl)pyrrolidine-3-carboxamido)dodecyl)carbamate], which “murine efficacy/activity in words” value (mTLR1/TLR2) is on record?
A: The value was “did not display this increased or improved murine activity”.

Q: With `O=C(N[C@H]1C[C@@H]1c1ccccc1)[C@@H]1CN(C(=O)c2ccc(C(=O)N3C[C@@H](C(=O)N[C@H]4C[C@@H]4c4ccccc4)[C@H](C(=O)N[C@H]4C[C@@H]4c4ccccc4)C3)cc2)C[C@H]1C(=O)N[C@H]1C[C@@H]1c1ccccc1` [compound 1] as the compound, how does the “OVA-specific circulating antibodies (IgG, IgG1, IgG2b)” value [1] read?
A: Its value is “strong responses”.

Q: And the “adjuvant activity in mice” value [2]?
A: Its value is “comparable adjuvant activity”.

Q: And the “tumor response, B16-OVA” value [3]?
A: Its value is “eradicated tumors”.

Q: What about the “adjuvant activity in mice” value [4] of the same compound?
A: The value was “effective adjuvant”.

Q: For `C#CCCCCCCCCCCCCNC(=O)[C@@H]1CN(C(=O)c2ccc(C(=O)N3C[C@@H](C(=O)N[C@H]4C[C@@H]4c4ccccc4)[C@H](C(=O)N[C@H]4C[C@@H]4c4ccccc4)C3)cc2)C[C@H]1C(=O)N[C@H]1C[C@@H]1c1ccccc1` [compound 19, (3S,4S)-1-(4-((3S,4S)-3,4-Bis(((1S,2R)-2-phenylcyclopropyl)carbamoyl)pyrrolidine-1-carbonyl)-benzoyl)-N^3-((1S,2R)-2-phenylcyclopropyl)-N^4-(tetradec-13-yn-1-yl)pyrrolidine-3,4-dicarboxamide], which “response efficacy in words” value (hTLR1/TLR2) is on record?
A: The value was “small improvement in the response efficacy”.

Q: For `Nc1ccc(CCCCCCCCNC(=O)[C@@H]2CN(C(=O)c3ccc(C(=O)N4C[C@@H](C(=O)N[C@H]5C[C@@H]5c5ccccc5)[C@H](C(=O)N[C@H]5C[C@@H]5c5ccccc5)C4)cc3)C[C@H]2C(=O)N[C@H]2C[C@@H]2c2ccccc2)cc1` [compound 27, (3S,4S)-N^3-(8-(4-Aminophenyl)octyl)-1-(4-((3S,4S)-3,4-bis(((1S,2R)-2-phenylcyclopropyl)-carbamoyl)pyrrolidine-1-carbonyl)benzoyl)-N^4-((1S,2R)-2-phenylcyclopropyl)pyrrolidine-3,4-dicarboxamide], which “murine efficacy/activity in words” value (mTLR1/TLR2) is on record?
A: The value was “substantial increase in efficacy”.
